Data taken from ChEMBL document CHEMBL1681763, “Synthesis and biological evaluation of L-valine-amidoximeesters as double prodrugs of amidines” (Bioorg Med Chem, 2011).
Each block holds one molecule with its values, some of them ahead of it.

What was measured:
[1] = system: Liver microsomes; assay: Stability in human liver microsomes assessed as conversion of prodrug into pentamidine per mg protein; assay type: ADME, Microsome
In short: (§1)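 Human or porcine liver/kidney subcellular fractions (microsomes, mitochondria, 9000g supernatant, cytosol); 0.3 mg protein with 1 mM prodrug in 100 mM potassium phosphate pH 6.3, preincubated 5 min at 37 °C aerobically, started with NADH (1 mM final); protein removed by centrifugation, supernatant analysed by HPLC; turnover as mean ± SD of two independent experiments measured twice.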

[2] = Stability in human liver mitochondria assessed as conversion of prodrug into pentamidine per mg protein; assay type: ADME; in short: as §1
[3] = system: Liver; assay: Stability in human liver 9000g supernatant assessed as conversion of prodrug into pentamidine per mg protein; assay type: ADME, tissue-based; in short: as §1
[4] = Stability in human kidney microsomes assessed as conversion of prodrug into pentamidine per mg protein; assay type: ADME, Microsome; in short: as §1
[5] = Stability in human kidney mitochondria assessed as conversion of prodrug into pentamidine per mg protein; assay type: ADME; in short: as §1
[6] = target: T1, Mitochondrial amidoxime-reducing component 1 (Homo sapiens) (UniProt Q5VT66); assay: Activation of prodrug into pentamidine per mg of recombinant hmARC1 in 20 mM MES buffer of pH 6.0 for 30 mins
T1 sequence (whole entry): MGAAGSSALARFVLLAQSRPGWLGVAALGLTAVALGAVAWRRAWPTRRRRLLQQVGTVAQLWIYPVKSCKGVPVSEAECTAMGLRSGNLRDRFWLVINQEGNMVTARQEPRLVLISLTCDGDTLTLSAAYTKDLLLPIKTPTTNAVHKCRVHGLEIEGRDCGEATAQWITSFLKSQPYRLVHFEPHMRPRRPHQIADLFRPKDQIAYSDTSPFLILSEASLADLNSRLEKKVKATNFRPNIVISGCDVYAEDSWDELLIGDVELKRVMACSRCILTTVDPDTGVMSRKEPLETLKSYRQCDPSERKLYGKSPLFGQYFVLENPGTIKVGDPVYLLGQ
In short: (§2)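 Recombinant human mARC1 or mARC2 (76 pmol) incubated with 0.5 mM prodrug, 1 mM NADH, 2 U pig liver carboxylesterase, 76 pmol cytochrome b5 and 7.6 pmol NADH cytochrome b5 reductase in 20 mM MES pH 6.0; amidine formed quantified by HPLC; turnover rates as mean ± SD of three incubations.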

[7] = Activation of prodrug into pentamidine per mg of recombinant hmARC2 in 20 mM MES buffer of pH 6.0 for 30 mins; in short: as §2
[8] = Stability of the compound at pH 2; assay type: physicochemical; settings: buffer
In short: (§3)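 Chemical stability: prodrug at 100 µM in 100 mM potassium phosphate buffer pH 2.0, 6.3 or 7.4 at 37 °C; remaining prodrug and hydrolysis products followed by HPLC.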

[9] = Stability of the compound at pH 6.3; assay type: physicochemical; settings: buffer; in short: as §3
[10] = Stability of the compound at pH 7.4; assay type: physicochemical; settings: buffer; in short: as §3
[11] = Stability of the compound in presence of 0.5 U esterase/250 uL; assay type: ADME; settings: isolated protein
In short: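 Prodrugs incubated with pig liver carboxylesterase (0.5 U/250 µL) in 100 mM potassium buffer pH 7.4; hydrolysis followed by HPLC.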

[12] = Stability in pig liver microsomes assessed as conversion of prodrug into pentamidine per mg protein; assay type: ADME, Sus scrofa, Microsome; in short: as §1
[13] = Stability in pig liver mitochondria assessed as conversion of prodrug into pentamidine per mg protein; assay type: ADME, Sus scrofa; in short: as §1
[14] = Stability in pig liver 9000g supernatant assessed as conversion of prodrug into pentamidine per mg protein; assay type: ADME, tissue-based, Sus scrofa; in short: as §1
[15] = Stability in pig kidney mitochondria assessed as conversion of prodrug into pentamidine per mg protein; assay type: ADME, Sus scrofa; in short: as §1
[16] = Stability in pig kidney microsomes assessed as conversion of prodrug into pentamidine per mg protein; assay type: ADME, Sus scrofa, Microsome; in short: as §1
[17] = Stability in pig kidney 9000g supernatant assessed as conversion of prodrug into pentamidine per mg protein; assay type: ADME, tissue-based, Sus scrofa; in short: as §1
[18] = Stability in pig hepatocytes assessed as conversion of prodrug into benzamidoxime per mg protein; assay type: ADME, cell-based, Sus scrofa, Hepatocyte
[19] = Stability in pig hepatocytes assessed as conversion of prodrug into benzamidine per mg protein; assay type: ADME, cell-based, Sus scrofa, Hepatocyte
[20] = target: T1, Mitochondrial amidoxime-reducing component 1 (Homo sapiens); assay: Activation of prodrug into benzamidine per mg of recombinant hmARC1 in 20 mM MES buffer of pH 6.0 for 30 mins; in short: as §2
[21] = Activation of prodrug into benzamidine per mg of recombinant hmARC2 in 20 mM MES buffer of pH 6.0 for 30 mins; in short: as §2
[22] = system: Rattus norvegicus; assay: Tmax in Wistar rat assessed as benzamidine at 50 mg/kg, po; assay type: ADME, organism-based; design: dose 50 mg/kg, route oral; settings: in vivo
In short: (§4)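 Male Wistar rats (initial weight 230 g) fitted with carotid artery and jugular vein cannulas, fasted 16 h; prodrug 50 mg/kg by oral gavage in 100 mM phosphate buffer pH 6.3 (n = 3); reference benzamidine 10 mg/kg iv in water for injection; blood at 30–480 min (oral) or 10–360 min (iv); plasma benzamidine by HPLC.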

[23] = system: Rattus norvegicus; assay: Cmax in Wistar rat assessed as benzamidine at 50 mg/kg, po; assay type: ADME, organism-based; design: dose 50 mg/kg, route oral; settings: in vivo; in short: as §4
[24] = system: Rattus norvegicus; assay: Half life in Wistar rat assessed as benzamidine at 50 mg/kg, po; assay type: ADME, organism-based; design: dose 50 mg/kg, route oral; settings: in vivo; in short: as §4
[25] = system: Rattus norvegicus; assay: Mean residence time in Wistar rat assessed as benzamidine at 50 mg/kg, po; assay type: ADME, organism-based; design: dose 50 mg/kg, route oral; settings: in vivo; in short: as §4
[26] = system: Rattus norvegicus; assay: Volume of distribution in Wistar rat assessed as benzamidine at 50 mg/kg, po; assay type: ADME, organism-based; design: dose 50 mg/kg, route oral; settings: in vivo; in short: as §4
[27] = system: Rattus norvegicus; assay: Clearance in Wistar rat assessed as benzamidine at 50 mg/kg, po; assay type: ADME, organism-based; design: dose 50 mg/kg, route oral; settings: in vivo; in short: as §4
[28] = system: Rattus norvegicus; assay: Oral bioavailability in Wistar rat assessed as benzamidine at 50 mg/kg; assay type: ADME, organism-based; settings: in vivo; in short: as §4
[29] = Stability of the compound assessed as conversion to benzamidoxime at pH 2; assay type: physicochemical; settings: buffer; in short: as §3
[30] = Stability in pig liver microsomes assessed as conversion of prodrug into benzamidine per mg protein; assay type: ADME, Sus scrofa, Microsome; in short: as §1
[31] = Stability in pig liver mitochondria assessed as conversion of prodrug into benzamidine per mg protein; assay type: ADME, Sus scrofa; in short: as §1
[32] = Stability in pig liver cytosol assessed as conversion of prodrug into benzamidine per mg protein in potassium phosphate buffer of pH 6.3; assay type: ADME, tissue-based, Sus scrofa; in short: as §1
[33] = Stability in pig liver 9000g supernatant assessed as conversion of prodrug into benzamidine per mg protein; assay type: ADME, tissue-based, Sus scrofa; in short: as §1
[34] = Stability in pig kidney mitochondria assessed as conversion of prodrug into benzamidine per mg protein; assay type: ADME, Sus scrofa; in short: as §1
[35] = Stability in pig kidney microsomes assessed as conversion of prodrug into benzamidine per mg protein; assay type: ADME, Sus scrofa, Microsome; in short: as §1
[36] = Stability in pig kidney 9000g supernatant assessed as conversion of prodrug into benzamidine per mg protein; assay type: ADME, tissue-based, Sus scrofa; in short: as §1
[37] = system: Liver microsomes; assay: Stability in human liver microsomes assessed as conversion of prodrug into benzamidine per mg protein; assay type: ADME, Microsome; in short: as §1
[38] = Stability in human liver mitochondria assessed as conversion of prodrug into benzamidine per mg protein; assay type: ADME; in short: as §1
[39] = system: Liver; assay: Stability in human liver 9000g supernatant assessed as conversion of prodrug into benzamidine per mg protein; assay type: ADME, tissue-based; in short: as §1
[40] = Stability in human kidney microsomes assessed as conversion of prodrug into benzamidine per mg protein; assay type: ADME, Microsome; in short: as §1
[41] = Stability in human kidney mitochondria assessed as conversion of prodrug into benzamidine per mg protein; assay type: ADME; in short: as §1

- Stability [1]: 0.3 nmol/min/mg
- Stability [2]: 0.2 nmol/min
- Stability [3]: 0.2 nmol/min/mg
- Stability [4]: 0.3 nmol/min/mg
- Stability [5]: 0.4 nmol/min/mg
- Stability [6]: 48.8 nmol/min
- Stability [8]: Stable
- Stability [9]: Stable
- Stability [10]: Stable
- Stability [11]: Unstable
- Stability [12]: 0.5 nmol/min/mg
- Stability [13]: 1 nmol/min
- Stability [14]: 0.4 nmol/min/mg
- Stability [15]: 0.8 nmol/min/mg
- Stability [16]: 0.7 nmol/min/mg
- Stability [17]: 0.2 nmol/min/mg
Compound: CC(C)[C@H](N)C(=O)O/N=C(\N)c1ccc(OCCCCCOc2ccc(/C(N)=N/OC(=O)[C@@H](N)C(C)C)cc2)cc1
- Stability [7]: 10.9 nmol/min/mg

- Stability [18]: 650 pmol/min
- Stability [19]: 175 pmol/min
- Stability [20]: 67.4 nmol/min/mg
- Tmax [22]: 0.833 h
- Cmax [23]: 23.3 µM
- t1/2 [24]: 2.922 h
- MRT [25]: 4.323 h
- Vd [26]: 12.84 L/kg
- CL [27]: 3 L/h/kg
- F [28]: 87.7%
- Stability [9]: Stable
- Stability [10]: Stable
- Stability [29]: Unstable
- Stability [11]: Unstable
- Stability [30]: 7 nmol/min/mg
- Stability [31]: 8.6 nmol/min/mg
- Stability [32]: 1.2 nmol/min
- Stability [33]: 3.4 nmol/min/mg
- Stability [34]: 8.8 nmol/min/mg
- Stability [35]: 10.4 nmol/min/mg
- Stability [36]: 5.6 nmol/min
- Stability [37]: 0.9 nmol/min/mg
- Stability [38]: 1.8 nmol/min/mg
- Stability [39]: 0.2 nmol/min/mg
- Stability [40]: 1.3 nmol/min
- Stability [41]: 2 nmol/min/mg
Compound: CC(C)[C@H](N)C(=O)O/N=C(\N)c1ccccc1
- Stability [21]: 43.7 nmol/min
